Reference: ChEMBL document CHEMBL1128172, “Structure-activity relationships of cyclic pentapeptide endothelin A receptor antagonists” (J Med Chem, 1995)
Converted amounts (≈) assume the structure as drawn. Blank lines part the entries; values can stand above or below the molecule they belong to. Where a SMILES comes first, the peptide text is derived from it.

Legend:
[1] = Solubility in saline; format: physicochemical; settings: for solubility: saline, read-out: S
How it was run: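 Measured on the sodium salts, dissolved in saline.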

[2] = target: T1, Endothelin receptor type B (Sus scrofa, UniProt P35463); test: Inhibitory effect against porcine Endothelin B receptor
T1 sequence (P35463 whole entry): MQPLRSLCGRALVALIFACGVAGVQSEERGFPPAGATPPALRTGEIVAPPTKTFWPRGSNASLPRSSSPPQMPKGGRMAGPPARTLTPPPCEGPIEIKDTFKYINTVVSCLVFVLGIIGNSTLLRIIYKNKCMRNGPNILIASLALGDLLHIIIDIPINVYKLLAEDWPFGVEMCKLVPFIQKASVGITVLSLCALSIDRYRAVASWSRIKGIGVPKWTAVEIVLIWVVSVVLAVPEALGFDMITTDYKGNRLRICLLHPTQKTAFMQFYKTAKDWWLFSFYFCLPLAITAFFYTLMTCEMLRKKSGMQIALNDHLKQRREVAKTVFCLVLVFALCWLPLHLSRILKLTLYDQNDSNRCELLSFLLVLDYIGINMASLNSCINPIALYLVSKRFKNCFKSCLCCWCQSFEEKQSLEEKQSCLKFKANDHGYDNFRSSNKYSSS

[3] = target: T2, Endothelin receptor type B (Homo sapiens, UniProt P24530); test: Inhibitory effect against Human Endothelin B receptor
T2 sequence (P24530 whole entry): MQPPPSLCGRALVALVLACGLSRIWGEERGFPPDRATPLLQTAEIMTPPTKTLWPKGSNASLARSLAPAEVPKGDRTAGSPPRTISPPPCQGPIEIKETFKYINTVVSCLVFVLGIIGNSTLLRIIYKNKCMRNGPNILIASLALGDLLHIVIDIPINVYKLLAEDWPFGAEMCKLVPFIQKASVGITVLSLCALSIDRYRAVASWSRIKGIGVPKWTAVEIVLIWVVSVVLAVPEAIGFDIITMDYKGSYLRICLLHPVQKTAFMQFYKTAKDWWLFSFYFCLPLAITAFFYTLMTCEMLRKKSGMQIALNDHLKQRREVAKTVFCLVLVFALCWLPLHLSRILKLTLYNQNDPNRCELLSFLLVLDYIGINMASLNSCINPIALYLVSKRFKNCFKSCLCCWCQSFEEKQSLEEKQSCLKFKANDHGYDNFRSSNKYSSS

Endothelin-1 receptor [4] = target: T3, Endothelin-1 receptor (Sus scrofa, UniProt Q29010); test: Inhibitory effect against porcine ET-A receptor
T3 sequence (Q29010 whole entry): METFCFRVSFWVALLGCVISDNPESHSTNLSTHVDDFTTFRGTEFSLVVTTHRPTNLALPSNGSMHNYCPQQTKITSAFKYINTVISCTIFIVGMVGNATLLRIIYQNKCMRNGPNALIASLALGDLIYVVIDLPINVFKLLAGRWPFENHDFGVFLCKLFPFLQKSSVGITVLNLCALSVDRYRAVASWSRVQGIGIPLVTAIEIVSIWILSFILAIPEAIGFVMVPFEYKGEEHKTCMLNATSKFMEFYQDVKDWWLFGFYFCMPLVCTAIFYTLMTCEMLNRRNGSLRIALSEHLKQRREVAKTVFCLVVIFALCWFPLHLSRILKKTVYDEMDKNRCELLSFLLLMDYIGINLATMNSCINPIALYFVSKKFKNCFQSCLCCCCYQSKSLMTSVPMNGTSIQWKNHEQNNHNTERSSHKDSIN
How it was run: (§1)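 [125I]ET-1 displacement from porcine aortic smooth muscle membranes, which are rich in ETA receptors. The IC50 is taken at the high-affinity sites and averaged over more than three independent experiments. The protocol follows an earlier report.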

Endothelin-1 receptor [5] = target: T3, Endothelin-1 receptor; test: The compound was tested for binding inhibitory activity against Endothelin A receptor from porcine aortic smooth muscle membranes.
Endothelin-1 receptor [6] = target: T4, Endothelin-1 receptor (Homo sapiens, UniProt P25101); test: Inhibitory effect against Human ET-A receptor
T4 sequence (P25101 whole entry): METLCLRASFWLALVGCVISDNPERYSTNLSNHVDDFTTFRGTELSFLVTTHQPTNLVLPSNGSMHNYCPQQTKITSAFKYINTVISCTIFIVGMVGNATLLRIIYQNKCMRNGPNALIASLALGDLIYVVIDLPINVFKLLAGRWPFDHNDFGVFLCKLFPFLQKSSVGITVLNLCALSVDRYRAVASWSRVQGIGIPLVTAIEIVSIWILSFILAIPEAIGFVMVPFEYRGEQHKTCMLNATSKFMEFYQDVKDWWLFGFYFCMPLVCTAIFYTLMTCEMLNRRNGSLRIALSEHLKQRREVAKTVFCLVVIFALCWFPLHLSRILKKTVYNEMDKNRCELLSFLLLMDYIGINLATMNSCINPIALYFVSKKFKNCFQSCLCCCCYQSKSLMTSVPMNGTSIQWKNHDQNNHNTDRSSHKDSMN
How it was run: (§2)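 Competition binding of 12 pM [125I]ET-1 to membranes from human neuroblastoma SK-N-MC cells (ETA) or Girardi heart cells (ETB), with increasing test compound, in 50 mM Tris/HCl pH 7.4 with protease inhibitors, 1 mM EDTA and 0.3% BSA. Incubated 4 h at 25 °C, filtered, washed, gamma-counted. Nonspecific binding defined with 0.2 μM ET-1. Values are the average of two independent experiments.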

Sus scrofa = organism: Sus scrofa; test: Anti vasoconstriction activity was evaluated in isolated porcine coronary arteries; format: functional; settings: read-out: pA2 (converted)
Endothelin-1 receptor [7] = target: T4, Endothelin-1 receptor; test: Inhibitory effect against Human Endothelin A receptor; how it was run: as §2
Endothelin-1 receptor [8] = target: T3, Endothelin-1 receptor; test: Inhibitory effect against porcine Endothelin A receptor; how it was run: as §1

solubility [1]: 4000 µg/mL (≈ 6.15 mM)
IC50 [2]: 19 µM
IC50 [3]: 55 µM
IC50 (Endothelin-1 receptor [4]): 0.003 µM
IC50 max (Endothelin-1 receptor [5]): 0.003 µM
IC50 (Endothelin-1 receptor [6]): 0.0012 µM
Compound: CC(C)C[C@@H]1NC(=O)[C@@H](c2cccs2)NC(=O)[C@@H]2CCCN2C(=O)[C@@H](CC(=O)O)NC(=O)[C@@H](Cc2c[nH]c3ccccc23)NC1=O (single isomer, unassigned)
Kb (Sus scrofa): 0.00794 µM

IC50 max (Endothelin-1 receptor [5]): 0.2 µM
Compound: CC(C)C[C@@H]1NC(=O)[C@@H](C(C)C)NC(=O)[C@H](CCCCN)NC(=O)[C@@H](CC(=O)O)NC(=O)[C@@H](Cc2c[nH]c3ccccc23)NC1=O (single isomer, unassigned)

IC50 max (Endothelin-1 receptor [5]): 0.23 µM
Compound: CC[C@H](C)[C@@H]1NC(=O)[C@@H](C(C)C)NC(=O)[C@@H]2CCCN2C(=O)[C@@H](CC(=O)O)NC(=O)[C@@H](Cc2c[nH]c3ccccc23)NC1=O (stereo in doubt)

IC50 max (Endothelin-1 receptor [5]): 0.16 µM
Compound: CC(C)C[C@@H]1NC(=O)[C@@H](C(C)C)NC(=O)[C@H](CCC(N)=O)NC(=O)[C@@H](CC(=O)O)NC(=O)[C@@H](Cc2c[nH]c3ccccc23)NC1=O (single isomer, unassigned)

IC50 max (Endothelin-1 receptor [5]): 0.034 µM
Compound: CC(C)C[C@@H]1NC(=O)[C@@H](C(C)C)NC(=O)[C@H](C)N(C)C(=O)[C@@H](CC(=O)O)NC(=O)[C@@H](Cc2c[nH]c3ccccc23)NC1=O (single isomer, unassigned)

solubility [1]: > 10000 µg/mL
IC50 [2]: 30 µM
IC50 [3]: > 100 µM
IC50 max (Endothelin-1 receptor [5]): 0.021 µM
IC50 (Endothelin-1 receptor [8]): 0.021 µM
IC50 (Endothelin-1 receptor [7]): 0.03 µM
Compound: CC(C)C[C@@H]1NC(=O)[C@@H](C(C)C)NC(=O)[C@@H]2CCCN2C(=O)[C@@H](CS(=O)(=O)O)NC(=O)[C@@H](Cc2c[nH]c3ccccc23)NC1=O (single isomer, unassigned)
Kb (Sus scrofa): 0.0398 µM

Continued, molecule first:

Compound: CC(C)C[C@@H]1NC(=O)[C@@H](C2CCCC2)NC(=O)[C@@H]2CCCN2C(=O)[C@@H](CC(=O)O)NC(=O)[C@@H](Cc2c[nH]c3ccccc23)NC1=O (single isomer, unassigned)
solubility [1]: > 100000 µg/mL
IC50 [2]: 4.8 µM
IC50 [3]: 21 µM
IC50 (Endothelin-1 receptor [4]): 0.004 µM
IC50 max (Endothelin-1 receptor [5]): 0.004 µM
IC50 (Endothelin-1 receptor [6]): 0.0034 µM
Kb (Sus scrofa): 0.0316 µM

Compound: CC(C)C[C@@H]1NC(=O)[C@@H](C(C)C)NC(=O)[C@@H]2CCCN2C(=O)[C@@H](CC(=O)O)NC(=O)[C@@H](Cc2c[nH]c3ccccc23)NC1=O (single isomer, unassigned)
S ([1]; buffer): > 1000 mg/mL
IC50 max (Endothelin-1 receptor [5]): 0.022 µM
IC50 (Endothelin-1 receptor [7]): 0.0083 µM
Kb (Sus scrofa): 0.0398 µM

Compound: CC[C@H](C)[C@H]1NC(=O)[C@@H]2CCCN2C(=O)[C@@H](CC(=O)O)NC(=O)[C@@H](Cc2c[nH]c3ccccc23)NC(=O)[C@H](CC(C)C)NC1=O
IC50 max (Endothelin-1 receptor [5]): 0.012 µM

Compound: CC(C)C[C@@H]1NC(=O)[C@@H](C(C)C)NC(=O)C(C)(C)NC(=O)[C@@H](CC(=O)O)NC(=O)[C@@H](Cc2c[nH]c3ccccc23)NC1=O (single isomer, unassigned)
IC50 max (Endothelin-1 receptor [5]): 0.33 µM

Compound: CC(C)C[C@@H]1NC(=O)[C@@H](C(C)C)NC(=O)[C@H](C)NC(=O)[C@H](CCC(=O)O)NC(=O)[C@H](Cc2c[nH]c3ccccc23)NC1=O (single isomer, unassigned)
IC50 max (Endothelin-1 receptor [5]): > 100 µM

Compound: CC(C)C[C@@H]1NC(=O)[C@@H](C2=CCC=CC2)NC(=O)[C@@H]2CCCN2C(=O)[C@@H](CC(=O)O)NC(=O)[C@@H](Cc2c[nH]c3ccccc23)NC1=O (single isomer, unassigned)
IC50 max (Endothelin-1 receptor [5]): 0.019 µM

Compound: CC[C@H](C)[C@H]1NC(=O)[C@H](C)NC(=O)[C@@H](CCC(=O)O)NC(=O)[C@@H](Cc2c[nH]c3ccccc23)NC(=O)[C@H](CC(C)C)NC1=O (HELM PEPTIDE1{A.[CC[C@H](C)[C@@H](N[*:1])C(=O)[*:2]].L.[dW].[dE]}$PEPTIDE1,PEPTIDE1,1:R1-5:R2$$$V2.0)
solubility [1]: 210 µg/mL (≈ 0.343 mM)
IC50 [2]: > 100 µM
IC50 [3]: > 100 µM
IC50 max (Endothelin-1 receptor [5]): 1.4 µM
IC50 (Endothelin-1 receptor [8]): 1.4 µM
IC50 (Endothelin-1 receptor [7]): 0.59 µM

Compound: CC(C)C[C@@H]1NC(=O)[C@@H](C(C)(C)C)NC(=O)[C@@H]2CCCN2C(=O)[C@@H](CC(=O)O)NC(=O)[C@@H](Cc2c[nH]c3ccccc23)NC1=O (single isomer, unassigned)
IC50 max (Endothelin-1 receptor [5]): 0.015 µM

Compound: CC(C)C[C@@H]1NC(=O)[C@@H](C(C)C)NC(=O)[C@@H]2CCCN2C(=O)[C@@H](CCC(=O)O)NC(=O)[C@@H](Cc2c[nH]c3ccccc23)NC1=O (single isomer, unassigned)
IC50 max (Endothelin-1 receptor [5]): 0.41 µM

Compound: CC(C)C[C@@H]1NC(=O)[C@@H](C(C)C)NC(=O)[C@H](CS(=O)(=O)O)NC(=O)[C@@H](CC(=O)O)NC(=O)[C@@H](Cc2c[nH]c3ccccc23)NC1=O (single isomer, unassigned)
IC50 max (Endothelin-1 receptor [5]): 0.14 µM

Compound: CC(C)C[C@@H]1NC(=O)[C@@H](C(C)C)NC(=O)[C@@H]2CCCN2C(=O)[C@@H](CCO)NC(=O)[C@@H](Cc2c[nH]c3ccccc23)NC1=O (single isomer, unassigned)
IC50 max (Endothelin-1 receptor [5]): 1.7 µM
